These results are taken from ChEMBL document CHEMBL5236607, “Membrane-Active Cyclic Amphiphilic Peptides: Broad-Spectrum Antibacterial Activity Alone and in Combination with Antibiotics” (J Med Chem, 2022).

One may read the MIC as the least concentration at which growth counts as inhibited.

Experiment [1] has as its system Klebsiella pneumoniae. In words: Antibacterial activity against multidrug resistant Klebsiella pneumoniae 1188718 after 24 hrs by microbroth dilution method. It counts as functional. A general note: In broth dilution the organism is exposed to a series of concentrations in liquid medium.
Experiment [2] relates to Pseudomonas aeruginosa. In words: Synergistic antibacterial activity against Pseudomonas aeruginosa ATCC […] assessed as fractional inhibitory concentration index incubated for 24 hrs in presence of tobramycin by checkerboard assay. In kind it is functional.
The test system of experiment [3] is Escherichia coli. In words: Synergistic antibacterial activity against Escherichia coli ATCC 25922 assessed as fractional inhibitory concentration index incubated for 24 hrs in presence of tobramycin by checkerboard assay. In kind it is functional. The method in brief:
(§1)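 Checkerboard assay in MH broth. Inoculum from an LB overnight culture set to 0.5 McFarland and diluted 1/150. […] Each agent was also titrated alone. Incubation 24 h at 37 °C. FIC = combination MIC/individual MIC; FICI = sum of the FICs. Triplicate.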

In another experiment the test system is Staphylococcus aureus. The experiment in a line: Synergistic antibacterial activity against methicillin resistant Staphylococcus aureus ATCC BAA-1556 fractional inhibitory concentration index incubated for 24 hrs in presence of levofloxacin by checkerboard assay. It counts as functional. The method in brief: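 Checkerboard assay. Inoculum from an LB overnight culture at 0.5 McFarland, diluted 1/150 in MH media. […] Incubated 37 °C for 24 h. FICI = MIC combination/MIC alone summed over both agents. Triplicate.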

In experiment [4] the test system is Klebsiella pneumoniae. The experiment in a line: Synergistic antibacterial activity against Klebsiella pneumoniae ATCC BAA-1705 fractional inhibitory concentration index incubated for 24 hrs in presence of meropenem by checkerboard assay. In kind it is functional. The method in brief:
as §1

The subject of experiment [5] is Pseudomonas aeruginosa. The experiment in a line: Synergistic antibacterial activity against Pseudomonas aeruginosa ATCC […] assessed as fractional inhibitory concentration incubated for 24 hrs in presence of tobramycin by checkerboard assay. It counts as functional.
Experiment [6] relates to Escherichia coli. In words: Bactericidal activity against Escherichia coli assessed as reduction in bacterial cells at 4 times MIC after 2 hrs by time kill assay. In kind it is functional. Further details: scale not given: the % may be the effect or the level left. A digest of the protocol: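 Samples taken at time points from 0 to 24 h, serially diluted and plated on MH agar. CFU counted after 24 h at 37 °C. Untreated culture served as control. Two independent experiments in triplicate.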

The nature of experiment [7]: Membrano-lytic effect in mammalian membrane mimic DOPC/cholesterol (10:1) large unilamellar vesicles assessed as calcein leakage measured at 5 to 50 microg/ml measured after 100 mins by multimode microplate reader assay. In kind it is cell membranes. The settings on record: dose 5-50 µg/ml. A digest of the protocol: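 Calcein (70 mM) loaded into extruded 100 nm LUVs: DOPC:DOPG 7:3 (w/w) as the bacterial mimic, DOPC/cholesterol 10:1 (w/w) as the mammalian mimic. Free dye removed by gel filtration. Liposomes at 40 μM final lipid in PBS mixed 1:1 with peptide (5–50 μg/mL). Fluorescence (ex 490/em 520 nm) read every 10 min for 100 min; Triton X-100 defines 100% release. Triplicate.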

For a further experiment, the system named is Cell membrane. The experiment in a line: Membrano-lytic activity against Escherichia coli assessed as loss of membrane fluidity at 4 times MIC after 1 hr by SEM analysis. It counts as subcellular. A digest of the protocol: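 E. coli ATCC BAA-2452 from overnight culture, suspended at 10^7 CFU/mL in 10 mM PBS pH 7.4. […] Fixed in 4% glutaraldehyde in cacodylate buffer pH 7.4 for 3 h at 4 °C, ethanol-dehydrated, HMDS-dried, Au/Pd-coated, then imaged by FE-SEM.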

The subject of experiment [8] is Escherichia coli. In words: Induction of resistance development in Escherichia coli ATCC BAA-2452 assessed as increase in MIC by microtiter plate reader assay. It counts as functional, organism-based. A digest of the protocol: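 Serial passage resistance assay with 2-fold microdilution MICs in 96-well plates. Each passage takes the well with the highest concentration still permitting growth, adjusts it to 0.5 McFarland, and dilutes it to a final 5 × 10^5 CFU/mL for the next passage. Eighteen passages; MIC recorded at each. Triplicate.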

Experiment [9] relates to Escherichia coli. In words: Synergistic antibacterial activity against Escherichia coli ATCC 25922 fractional inhibitory concentration index incubated for 24 hrs in presence of Ciprofloxacin by checkerboard assay. In kind it is functional. The method in brief: as §1
For experiment [10], the system named is Escherichia coli. The experiment in a line: Synergistic antibacterial activity against Escherichia coli ATCC 25922 fractional inhibitory concentration index incubated for 24 hrs in presence of metronidazole by checkerboard assay. It counts as functional. A digest of the protocol:
as §1

Activity calls are given as the source filed them. No cut-off for these calls is given here. Peptide text beside a SMILES is read from it. A value given as a limit tells only on which side of the number the result lay.

Regarding `N=C(N)NCCC[C@@H]1NC(=O)[C@H](CCCNC(=N)N)NC(=O)[C@H](CCCNC(=N)N)NC(=O)[C@H](Cc2c[nH]c3ccccc23)NC(=O)[C@H](Cc2c[nH]c3ccccc23)NC(=O)[C@H](Cc2c[nH]c3ccccc23)NC(=O)[C@H](Cc2c[nH]c3ccccc23)NC(=O)[C@H](CCCNC(=N)N)NC(=O)[C@H](CCCNC(=N)N)NC1=O`, the MIC with Klebsiella pneumoniae [1] was more than 64 µg/mL. The “fractional inhibitory concentration index (FICI)” value in the experiment with Pseudomonas aeruginosa [2], in the experiment on Escherichia coli [3], in the experiment with Staphylococcus aureus and with Klebsiella pneumoniae [4] was 0.5 throughout. Further, the FIC in the experiment with Pseudomonas aeruginosa [5] stood at 0.25. For the same molecule, the results for the Activity (in the experiment with Escherichia coli [6]; in experiment [7]) were 100% and 13%, respectively. Also, the result in the experiment on Cell membrane was Active. The outcome in the experiment with Escherichia coli [8] was inactive.

With `N=C(N)NCCC[C@@H]1NC(=O)[C@H](CCCNC(=N)N)NC(=O)[C@H](CCCNC(=N)N)NC(=O)[C@H](CCCNC(=N)N)NC(=O)[C@H](Cc2c[nH]c3ccccc23)NC(=O)[C@H](Cc2c[nH]c3ccccc23)NC(=O)[C@H](Cc2c[nH]c3ccccc23)NC(=O)[C@H](Cc2c[nH]c3ccccc23)NC(=O)[C@H](CCCNC(=N)N)NC(=O)[C@H](CCCNC(=N)N)NC1=O` (cyclo(RRRRRRWWWW)), the “fractional inhibitory concentration index (FICI)” value in the experiment with Escherichia coli [9] worked out at 0.375; in the experiment with Escherichia coli [10] it was 0.625.
